Assay results as given in ChEMBL document CHEMBL3875208, “2-Oxoamides based on dipeptides as selective calcium-independent phospholipase A2 inhibitors” (Bioorg Med Chem, 2017).

System: Phospholipase A2 group VI, Homo sapiens
Assay: Inhibition of human calcium-independent group-6A iPLA2 using substrate mixed micelles at 0.091 mole_fraction by modified dole assay relative to control
Conditions: not given

Row | XI50 (mole fraction) | SMILES
1 | 0.028 | CCCCC/C=C\C/C=C\C/C=C\C/C=C\CCCC(=O)C(F)(F)F

System: Phospholipase A2 group VI, Homo sapiens
Assay: Inhibition of human calcium-independent group-6A iPLA2 using Triton-X-100/PAPC/arachidonyl-1-14C PAPC substrate mixed micelles at 0.091 mole_fraction by modified dole assay relative to control
Conditions: not given

Row | SMILES | inhibition [%]
2 | CCCC[C@H](NC(=O)C(=O)CCCCc1ccc(OC)cc1)C(=O)NCCCCC(=O)OC(C)(C)C | 90.1
3 | CCCC[C@H](NC(=O)C(=O)CCCCc1ccc2ccccc2c1)C(=O)NCC(=O)OCC | 77.1
4 | CCCC[C@H](NC(=O)C(=O)CCCCc1ccccc1)C(=O)NCC(=O)O | < 25
5 | CCCC[C@H](NC(=O)C(=O)CCCCc1ccc2ccccc2c1)C(=O)NCC(=O)O | < 25
6 | CCCC[C@H](NC(=O)C(=O)CCCCc1ccc(OC)cc1)C(=O)NCCCC(=O)OC(C)(C)C | > 95
7 | CCCC[C@H](NC(=O)C(=O)CCCCc1ccc(OC)cc1)C(N)=O | 66.2
8 | CCCC[C@H](NC(=O)C(=O)CCCCc1ccc(OC)cc1)C(=O)NCCC(=O)OC(C)(C)C | 83.1

The remaining lines, values ahead:

Row | inhibition [%] | SMILES
9 | 76 | CCCC[C@@H](COCC(=O)OC(C)(C)C)NC(=O)C(=O)CCCCc1ccccc1
10 | 87.1 | CCCC[C@H](NC(=O)C(=O)CCCCc1ccc(OC)cc1)C(=O)N[C@H](C)C(=O)OC(C)(C)C
11 | > 95 | COc1ccc(CCCCC(=O)C(=O)N[C@@H](CC(C)C)C(=O)NCC(=O)OC(C)(C)C)cc1
12 | 60 | CCCC[C@H](NC(=O)C(=O)CCCCc1ccc(OC)cc1)C(=O)OC(C)(C)C
13 | > 95 | CCCC[C@@H](NC(=O)C(=O)CCCCc1ccc(OC)cc1)C(=O)NCC(=O)OC(C)(C)C

System: Phospholipase A2 group VI, Homo sapiens
Assay: Inhibition of human calcium-independent group-6A iPLA2 using Triton-X-100/PAPC/arachidonyl-1-14C PAPC substrate mixed micelles by modified dole assay
Conditions: not given

Row | XI50 (mole fraction) | SMILES
14 | 0.024 | COc1ccc(CCCCC(=O)C(=O)N[C@@H](CC(C)C)C(=O)NCC(=O)OC(C)(C)C)cc1
15 | 0.04 | CCCC[C@@H](NC(=O)C(=O)CCCCc1ccc(OC)cc1)C(=O)NCC(=O)OC(C)(C)C
16 | 0.007 | CCCC[C@H](NC(=O)C(=O)CCCCc1ccc(OC)cc1)C(=O)NCCCC(=O)OC(C)(C)C

Species on record: Homo sapiens
Assay: Selectivity ratio of XI50 for human group-4 cPLA2 to XI50 for human calcium-independent group-6A iPLA2
Conditions: not given

Row | Selectivity ratio | SMILES
17 | 13 | CCCC[C@H](NC(=O)C(=O)CCCCc1ccc(OC)cc1)C(=O)NCCCC(=O)OC(C)(C)C

Molecular target: T1, Phospholipase A2 group V (Homo sapiens) (UniProt P39877)
T1 sequence (whole entry): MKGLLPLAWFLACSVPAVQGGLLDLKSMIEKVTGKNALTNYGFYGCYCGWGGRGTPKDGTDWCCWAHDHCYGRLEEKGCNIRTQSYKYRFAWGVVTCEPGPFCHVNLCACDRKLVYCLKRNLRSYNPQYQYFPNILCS
Assay: Inhibition of human calcium-independent group-5 sPLA2 using Triton-X-100/PAPC/arachidonyl-1-14C PAPC substrate mixed micelles at 0.091 mole_fraction by modified dole assay relative to control
Conditions: in the assay text read “group-5 sPLA2” for “calcium-independent group-5 sPLA2”
Outline: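 Human GV sPLA2 activity was measured by modified Dole assay. Inhibitor was added from a 5 mM DMSO stock to give 0.091 mole fraction in substrate, and percent inhibition was recorded.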

Row | SMILES | inhibition [%]
18 | CCCC[C@H](NC(=O)C(=O)CCCCc1ccc(OC)cc1)C(=O)NCCCC(=O)OC(C)(C)C | 44.8
19 | CCCC[C@H](NC(=O)C(=O)CCCCc1ccc(OC)cc1)C(N)=O | 31.1

Further lines, results first:

Row | inhibition [%] | SMILES
20 | 49.9 | CCCC[C@H](NC(=O)C(=O)CCCCc1ccc(OC)cc1)C(=O)N[C@H](C)C(=O)OC(C)(C)C
21 | 40.8 | COc1ccc(CCCCC(=O)C(=O)N[C@@H](CC(C)C)C(=O)NCC(=O)OC(C)(C)C)cc1
22 | 60.6 | CCCC[C@H](NC(=O)C(=O)CCCCc1ccc(OC)cc1)C(=O)OC(C)(C)C
23 | 39.3 | CCCC[C@@H](NC(=O)C(=O)CCCCc1ccc(OC)cc1)C(=O)NCC(=O)OC(C)(C)C

Molecular target: T1, Phospholipase A2 group V (Homo sapiens)
Assay: Inhibition of human group-5 sPLA2 using Triton-X-100/PAPC/arachidonyl-1-14C PAPC substrate mixed micelles at 0.091 mole_fraction by modified dole assay relative to control
Conditions: not given

Row | inhibition [%] | SMILES
24 | 57.5 | CCCC[C@@H](COCC(=O)OC(C)(C)C)NC(=O)C(=O)CCCCc1ccccc1
25 | 56.3 | CCCC[C@H](NC(=O)C(=O)CCCCc1ccc(OC)cc1)C(=O)NCCCCC(=O)OC(C)(C)C
26 | 54.4 | CCCC[C@H](NC(=O)C(=O)CCCCc1ccc2ccccc2c1)C(=O)NCC(=O)OCC
27 | < 25 | CCCC[C@H](NC(=O)C(=O)CCCCc1ccccc1)C(=O)NCC(=O)O
28 | < 25 | CCCC[C@H](NC(=O)C(=O)CCCCc1ccc2ccccc2c1)C(=O)NCC(=O)O
29 | 32.5 | CCCC[C@H](NC(=O)C(=O)CCCCc1ccc(OC)cc1)C(=O)NCCC(=O)OC(C)(C)C

Molecular target: T2, Cytosolic phospholipase A2 (Homo sapiens) (UniProt P47712)
T2 sequence (whole entry): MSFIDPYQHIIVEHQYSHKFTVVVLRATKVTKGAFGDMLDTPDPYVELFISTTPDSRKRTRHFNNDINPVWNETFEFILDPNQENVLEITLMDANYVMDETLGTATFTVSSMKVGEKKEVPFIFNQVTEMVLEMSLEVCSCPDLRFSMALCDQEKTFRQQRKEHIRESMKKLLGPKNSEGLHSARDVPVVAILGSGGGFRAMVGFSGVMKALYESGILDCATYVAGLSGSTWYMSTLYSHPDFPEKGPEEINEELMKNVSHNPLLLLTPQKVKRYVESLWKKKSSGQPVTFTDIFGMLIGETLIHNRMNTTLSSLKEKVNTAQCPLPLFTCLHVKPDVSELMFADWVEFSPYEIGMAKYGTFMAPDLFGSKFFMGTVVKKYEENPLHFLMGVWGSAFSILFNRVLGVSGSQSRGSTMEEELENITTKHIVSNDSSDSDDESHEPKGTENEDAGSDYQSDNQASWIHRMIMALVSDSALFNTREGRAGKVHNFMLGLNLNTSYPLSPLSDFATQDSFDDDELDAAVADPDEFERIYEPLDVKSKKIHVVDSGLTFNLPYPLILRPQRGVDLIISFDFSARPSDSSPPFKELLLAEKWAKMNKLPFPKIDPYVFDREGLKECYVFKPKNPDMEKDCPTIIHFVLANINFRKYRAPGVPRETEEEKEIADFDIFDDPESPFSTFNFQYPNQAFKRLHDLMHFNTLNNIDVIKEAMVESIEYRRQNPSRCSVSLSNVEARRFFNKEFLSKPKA
Assay: Inhibition of human group-4 cPLA2 using Triton-X-100/PAPC/arachidonyl-1-14C PAPC/PIP2 substrate mixed micelles at 0.091 mole_fraction by modified dole assay relative to control
Conditions: not given
Outline: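 Buffer was 100 mM HEPES pH 7.5 with 90 μM CaCl2, 2 mM DTT and 0.1 mg/ml BSA. Activity was read by modified Dole assay with inhibitor at 0.091 mole fraction, added from a 5 mM DMSO stock, and expressed as percent inhibition.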

Row | SMILES | inhibition [%]
30 | CCCC[C@H](NC(=O)C(=O)CCCCc1ccc(OC)cc1)C(=O)NCCCCC(=O)OC(C)(C)C | 64.5
31 | CCCC[C@H](NC(=O)C(=O)CCCCc1ccc2ccccc2c1)C(=O)NCC(=O)OCC | 70.5
32 | CCCC[C@H](NC(=O)C(=O)CCCCc1ccccc1)C(=O)NCC(=O)O | < 25
33 | CCCC[C@H](NC(=O)C(=O)CCCCc1ccc2ccccc2c1)C(=O)NCC(=O)O | 43.1
34 | CCCC[C@H](NC(=O)C(=O)CCCCc1ccc(OC)cc1)C(=O)NCCCC(=O)OC(C)(C)C | 52.6
35 | CCCC[C@H](NC(=O)C(=O)CCCCc1ccc(OC)cc1)C(N)=O | 29.3
36 | CCCC[C@H](NC(=O)C(=O)CCCCc1ccc(OC)cc1)C(=O)NCCC(=O)OC(C)(C)C | 37.8

Other lines, results leading:

Row | inhibition [%] | SMILES
37 | 82.3 | CCCC[C@@H](COCC(=O)OC(C)(C)C)NC(=O)C(=O)CCCCc1ccccc1
38 | 73.4 | CCCC[C@H](NC(=O)C(=O)CCCCc1ccc(OC)cc1)C(=O)N[C@H](C)C(=O)OC(C)(C)C
39 | 51.6 | COc1ccc(CCCCC(=O)C(=O)N[C@@H](CC(C)C)C(=O)NCC(=O)OC(C)(C)C)cc1
40 | 85.7 | CCCC[C@H](NC(=O)C(=O)CCCCc1ccc(OC)cc1)C(=O)OC(C)(C)C
41 | 68 | CCCC[C@@H](NC(=O)C(=O)CCCCc1ccc(OC)cc1)C(=O)NCC(=O)OC(C)(C)C
